Screening results (PubChem BioAssay)
This is a sample that favours compounds with a hit; in the whole collection about 9.8% have one here.
L major viab – reduces viability of Leishmania major promastigotes; resazurin fluorescence viability; inhibition, % at 10 µM; hit rate 9% among 200,000; in the data active means inhibition above about 50%;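 further: promastigotes grown with compound for 44 hours at 28 °C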
Rad51 HR inh – blocks human Rad51 in homologous recombination; Q06609; hRad51 DNA strand exchange, fluorescence dequenching; inhibition, % at 10 µM; hit rate 0.085% among 200,000;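 active means inhibition above 40% at the single screening dose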;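 further: 0% = DMSO control wells and 100% = blanks with heterologous ssDNA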
Target sequence (Q06609 whole entry, looked up): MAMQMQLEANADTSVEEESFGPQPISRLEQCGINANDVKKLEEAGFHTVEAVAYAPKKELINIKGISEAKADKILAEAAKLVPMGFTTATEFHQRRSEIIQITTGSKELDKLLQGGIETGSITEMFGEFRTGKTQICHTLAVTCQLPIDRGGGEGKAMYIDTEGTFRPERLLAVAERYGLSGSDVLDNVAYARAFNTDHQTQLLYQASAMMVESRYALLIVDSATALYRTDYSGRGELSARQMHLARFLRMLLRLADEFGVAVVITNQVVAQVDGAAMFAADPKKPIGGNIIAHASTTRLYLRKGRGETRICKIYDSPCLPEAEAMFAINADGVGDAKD
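Material: Human Rad51 nucleoprotein filaments preassembled on unlabelled ssDNA | Also added: Labelled 47-mer dsDNA for strand exchange | Dosing: Single dose, 10 µM final compound | Schedule: 30-min compound preincubation and 15-min exchange, both room temperature | Technique: Fluorescence dequenching at 485/520 nm | Measure: Percent inhibition relative to plate controls and blanks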
PMI act satM6P – PMI (human) activation, high substrate | AID 1216 | coupled PMI enzyme assay, resazurin fluorescence, 20 min; hits give high values; 1 = untreated enzyme, 0 = substrate-free blank | P34949 | hit rate 0.34% among 190,000 | activation factor at 20 µM;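 active means activation factor of 2 or more at 20 µM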
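Test system: human PMI in coupled enzyme assay; Input: PMI at 15 ng/mL final; Medium: HEPES buffer, pH 7.4; Schedule: 20 min incubation at room temperature; Technique: resorufin fluorescence at Ex 544/Em 590 nm; Compound: 20 µM single dose; Probe or stimulus: Near-saturating mannose-6-phosphate, 1.0 mM.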
Calpain2 inh – calpain II (pig) inhibition | purified calpain II, fluorogenic peptide substrate, 30 min | inhibition, % at 16 µM | hit rate 0.37% among 220,000;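 active means inhibition above about 50%, limit read from the data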
WT yeast gro inh – growth inhibition of WT yeast, mitochondrial fusion screen; inhibition, % at 10 µM; hit rate 2.1% among 190,000; mitochondrial fusion phenotypic screen, WT strain; in the data active means inhibition above about 58%; tested in S. cerevisiae
PMI activator – activators of human phosphomannose isomerase. P34949. purified human PMI, coupled resazurin fluorescence, 20 min; hits give high values; 1 = vehicle control, 0 substrate-free wells. activation factor at 20 µM. hit rate 0.005% among 190,000. AID 1214;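 active means activation factor of 2 or more at 20 µM, relative to plate controls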
Starred values were filed as active, the others as inactive; x = no result shown.

SMILES	L major viab	Rad51 HR inh	PMI act satM6P	Calpain2 inh	WT yeast gro inh	PMI activator
O=c1c2ccccc2nc(SCC2CCCCO2)n1-c1ccccc1 (stereo not given)	76*	9	1	19	14	1
COc1cc(/C=C/[N+](=O)[O-])ccc1O	97*	4	0.6	-7	31	1
CC(=O)N1N=C2C3CCN(CC3)C2C1c1ccc(F)cc1 (stereo not given)	-12	29	0.9	1	4	0.9
Cc1cc(C)cc(N2C(=O)NC(=O)/C(=C\c3cccn3-c3ccccc3)C2=O)c1	36	x	1	4	-2	0.9
COc1cc(/C=C(/C)[N+](=O)[O-])ccc1OCc1ccccc1Cl	100*	x	0.9	10	56	0.9
C#CCN1CCN(c2cccc(C(F)(F)F)c2)CC1	2	-25	1.1	17	3	1.1
CC(C)N1CCN(c2ccc(O)cc2)CC1	56*	-7	0.3	6	-7	0.5
OC(c1ccccc1)(c1ccccc1)C1CN2CCC1CC2 (stereo not given)	2	-1	1.1	-12	-1	1
N#CC1=C(N)Oc2c(c(=O)oc3ccccc23)C1c1ccncc1 (stereo not given)	-5	4	1	-14	-6	1
Cc1ccc(-n2c(O)c(/C=C/C=Nc3ccccc3)c(=O)[nH]c2=O)cc1	-5	-306	0.9	14	-3	1.1
Cn1c(O)c(C=NCCCCCCCCCCC(=O)O)c(=O)n(C)c1=O	x	4	x	-14	x	x
CC(C)CC(=O)NC(Oc1ccc(Cl)cc1)C(Cl)(Cl)Cl (stereo not given)	4	-4	0.9	10	6	0.8
COP(=O)(OC)C(NC(=O)/C=C/c1ccccc1)C(Cl)(Cl)Cl (stereo not given)	-7	-45	1.1	-9	-4	1.2
Cc1cc(C=C2C(=O)N(C)C(=S)N(C)C2=O)c(C)n1-c1ccncc1	x	-18	x	-16	x	x
Cc1ccsc1C(=O)C1CCCN(Cc2cccc(-n3cccn3)c2)C1 (stereo not given)	58*	13	1.2	-3	12	1
CC12CCC3C(CC=C4CC(O)CCC43C)C1C/C(=C\c1ccccc1F)C2=O (stereo not given)	1	8	1	-9	65*	0.9
Cc1oc(-c2ccccc2)nc1CN1C(=O)C(C)N=C(c2ccccc2F)c2cc(Cl)ccc21 (stereo not given)	94*	x	0.9	-31	80*	0.9
Cc1ccc(/C=C2\C(=O)NC(=S)N(c3ccccc3F)C2=O)s1	101*	-20	1.6	-6	17	1.2
CCOC(=O)C1CCCN(c2ccc([N+](=O)[O-])c3nonc23)C1 (stereo not given)	28	x	0.8	60*	9	1
CSc1nc(N2CCN(C)CC2)c2ccccc2n1	3	x	0.9	-28	12	0.9
CN1C(=O)C(=Cc2ccccc2OCCOc2ccc([N+](=O)[O-])cc2)C(=O)N(C)C1=O	78*	5	1.3	-30	6	1.3
O=C1NC(=O)C(=Cc2ccccc2OCCOc2ccc([N+](=O)[O-])cc2)C(=O)N1	64*	1	1.1	-47	21	1.1
COc1ccc(OCC(=O)N2CCN(Cc3ccc(SC)cc3)CC2)cc1	84*	5	x	-36	-4	x
CCN(CC)CCN/N=C(\C)c1c(O)[nH]c(=O)[nH]c1=O	x	18	x	1	x	x
CCn1c(NN=O)nc2ccccc21	53*	20	1.1	-29	3	1
SMILES	L major viab	Rad51 HR inh	PMI act satM6P	Calpain2 inh	WT yeast gro inh	PMI activator
Cc1c(C(c2ccc(Br)cc2)c2c(O)c3ccccc3oc2=O)c(=O)n(-c2ccccc2)n1C (stereo not given)	0	11	1.1	-55	18	1.1
Cc1nc2cc(C(F)(F)F)ccc2n1C1CCN(Cc2nnnn2CCc2ccccc2)CC1	98*	-6	0.8	-112	7	0.8
CN1C(=O)N(C)C(=O)C2(Cc3c(nc4ccccn4c3=O)N3CCc4ccccc4C32)C1=O (stereo not given)	70*	3	0.9	-93	12	1
Cc1ccsc1C(=O)C1CCCN(Cc2cnc(N3CCCC3)s2)C1 (stereo not given)	-3	-2	1	1	-1	1
CC(C(=O)Nc1ccc(Br)cc1C(=O)c1ccccc1)N1CCOCC1 (stereo not given)	99*	2	1	17	-8	1
COc1ccc(N2C(=O)NC(=O)/C(=C/c3ccc([N+](=O)[O-])s3)C2=O)cc1	x	-3	x	11	x	x
CC(C)(C#CCCCCC#CC(C)(C)[N+](C)(C)C)[N+](C)(C)C	x	17	x	-16	x	x
COc1ccc(C=C2C(=O)N(C)C(=O)N(C)C2=O)cc1COc1ccc(NC(C)=O)cc1	x	10	x	-20	x	x
CC(=O)OC1N=C(c2ccccc2Cl)c2cc(Br)ccc2NC1=O (stereo not given)	x	25	x	-10	x	x
Oc1c(Br)cc(Br)cc1CN1CCN(Cc2ccccc2)CC1	73*	-3	1	-7	13	1
O=C(CN1CC=C(c2ccccc2)CC1)NC(=O)NCc1ccccc1	-8	-42	1	23	7	1
CCN1CCN(C(=O)COc2ccc(S(=O)(=O)N(C)Cc3ccccc3)cc2)CC1	99*	-5	0.9	16	-2	0.9
CN(C)C(=O)Oc1ccc(Br)c2ccccc12	7	9	0.9	-5	-3	1
COC(=O)C1=Nc2ccccc2/C1=C\c1c(O)n(-c2ccc(Br)cc2)c(=O)[nH]c1=O	67*	-12	1.2	0	0	1.2
CC(C)(C)NC(=O)C1CC2CCCCC2CN1 (stereo not given)	0	-6	0.9	-17	-11	0.9
Cc1cccc(OCC(=O)N2CCN(Cc3ccc([N+](=O)[O-])cc3)CC2)c1	58*	5	x	-26	-9	x
COc1cccc(C(=O)C2CCCN(Cc3cnn(C(C)C)c3)C2)c1 (stereo not given)	71*	x	0.7	-21	3	0.9
O=C1NC(=S)NC(=O)C1=Cc1cccn1-c1ccc(O)cc1	100*	6	1	-53	-12	1
O=C(c1ccc(C(F)(F)F)cc1)C1CCCN(Cc2ccc(CO)o2)C1 (stereo not given)	88*	17	0.9	-12	3	0.9
